# In ChEMBL document CHEMBL5058577, “EUbOPEN Chemogenomics Library 2 (Multiplex)” (2022):
# System: U2OS
# Experiment: Multiplex assay against U2OS
# Format: toxicity, cell-based
# Conditions: human
# Outline: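 Cells were classed with CellPathfinder machine-learning gating, first as Hoechst high-intensity objects or normal cells, then (normal cells) as healthy, pyknosed or fragmented nuclei, and finally (pyknosed cells) as mitotic or apoptotic. Staining of live cells at seeding used Hoechst33342, BioTracker Green Microtubule Cytoskeleton Dye, MitoTracker Red and Annexin V Alexa Fluor 680, with imaging on a CQ1 microscope at 37°C and 5% CO2 after compound addition. Tubulin, mitochondrial-mass and membrane-permeability phenotypes are per cents of healthy-nucleus cells.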
# [1] = 12 h, 1 µM, compound concentration 1 uM, replicate 1
# [2] = 12 h, 1 µM, compound concentration 1 uM, replicate 2
# [3] = 12 h, 10 µM, compound concentration 10 uM, replicate 1
# [4] = 12 h, 10 µM, compound concentration 10 uM, replicate 2
# [5] = 24 h, 1 µM, compound concentration 1 uM, replicate 1
# [6] = 24 h, 1 µM, compound concentration 1 uM, replicate 2
# [7] = 24 h, 10 µM, compound concentration 10 uM, replicate 1
# [8] = 24 h, 10 µM, compound concentration 10 uM, replicate 2
# [9] = 48 h, 1 µM, compound concentration 1 uM, replicate 1
# [10] = 48 h, 1 µM, compound concentration 1 uM, replicate 2
# [11] = 48 h, 10 µM, compound concentration 10 uM, replicate 1
# [12] = 48 h, 10 µM, compound concentration 10 uM, replicate 2
smiles,measurement,setting,value
COc1c(C)cc(NC(=O)c2nn(Cc3ccc(F)cc3)c3c2CN(C(=O)c2ccc[nH]2)C[C@]3(C)C(N)=O)cc1C,Population Apoptotic (%),[1],65%
same,Population Fragmented Nuclei (%),[1],22%
same,Population Healthy Nuclei (%),[1],65%
same,Population Hoechst High Intensity Objects (%),[1],2%
same,Population Membrane Permeable-Phenotype (%),[1],8%
same,Population Mitochondria Different-Phenotype (%),[1],3%
same,Population Mitotic Cells (%),[1],34%
same,Population Normal (%),[1],97%
same,Population Pyknosed Nuclei (%),[1],12%
same,Population Tubulin-Different-Phenotype (%),[1],5%
same,Total Cell Count,[1],247
same,Population Apoptotic (%),[2],83%
same,Population Fragmented Nuclei (%),[2],21%
same,Population Healthy Nuclei (%),[2],72%
same,Population Mitochondria Different-Phenotype (%),[2],12%
same,Population Mitotic Cells (%),[2],16%
same,Population Pyknosed Nuclei (%),[2],6%
same,Population Tubulin-Different-Phenotype (%),[2],9%
same,Total Cell Count,[2],102
same,Population Apoptotic (%),[3],33%
same,Population Fragmented Nuclei (%),[3],26%
same,Population Healthy Nuclei (%),[3],43%
same,Population Hoechst High Intensity Objects (%),[3],9%
same,Population Membrane Permeable-Phenotype (%),[3],77%
same,Population Mitochondria Different-Phenotype (%),[3],90%
same,Population Mitotic Cells (%),[3],66%
same,Population Normal (%),[3],90%
same,Population Pyknosed Nuclei (%),[3],29%
same,Population Tubulin-Different-Phenotype (%),[3],95%
same,Total Cell Count,[3],223
same,Population Apoptotic (%),[4],60%
same,Population Fragmented Nuclei (%),[4],11%
same,Population Healthy Nuclei (%),[4],66%
same,Population Hoechst High Intensity Objects (%),[4],8%
same,Population Membrane Permeable-Phenotype (%),[4],54%
same,Population Mitochondria Different-Phenotype (%),[4],97%
same,Population Mitotic Cells (%),[4],39%
same,Population Normal (%),[4],91%
same,Population Pyknosed Nuclei (%),[4],21%
same,Population Tubulin-Different-Phenotype (%),[4],100%
same,Total Cell Count,[4],119
same,Population Apoptotic (%),[5],67%
same,Population Fragmented Nuclei (%),[5],16%
same,Population Healthy Nuclei (%),[5],71%
same,Population Hoechst High Intensity Objects (%),[5],5%
same,Population Membrane Permeable-Phenotype (%),[5],8%
same,Population Mitochondria Different-Phenotype (%),[5],6%
same,Population Mitotic Cells (%),[5],32%
same,Population Normal (%),[5],94%
same,Population Pyknosed Nuclei (%),[5],12%
same,Population Tubulin-Different-Phenotype (%),[5],7%
same,Total Cell Count,[5],265
same,Population Apoptotic (%),[6],61%
same,Population Fragmented Nuclei (%),[6],17%
same,Population Healthy Nuclei (%),[6],70%
same,Population Hoechst High Intensity Objects (%),[6],0%
same,Population Membrane Permeable-Phenotype (%),[6],7%
same,Population Mitochondria Different-Phenotype (%),[6],2%
same,Population Mitotic Cells (%),[6],38%
same,Population Normal (%),[6],99%
same,Population Pyknosed Nuclei (%),[6],11%
same,Population Tubulin-Different-Phenotype (%),[6],6%
same,Total Cell Count,[6],111
same,Population Apoptotic (%),[7],66%
same,Population Fragmented Nuclei (%),[7],26%
same,Population Healthy Nuclei (%),[7],41%
same,Population Hoechst High Intensity Objects (%),[7],12%
same,Population Membrane Permeable-Phenotype (%),[7],46%
same,Population Mitochondria Different-Phenotype (%),[7],92%
same,Population Mitotic Cells (%),[7],33%
same,Population Normal (%),[7],87%
same,Population Pyknosed Nuclei (%),[7],31%
same,Population Tubulin-Different-Phenotype (%),[7],94%
same,Total Cell Count,[7],216
same,Population Apoptotic (%),[8],65%
same,Population Fragmented Nuclei (%),[8],13%
same,Population Healthy Nuclei (%),[8],53%
same,Population Hoechst High Intensity Objects (%),[8],7%
same,Population Membrane Permeable-Phenotype (%),[8],49%
same,Population Mitochondria Different-Phenotype (%),[8],91%
same,Population Mitotic Cells (%),[8],34%
same,Population Normal (%),[8],92%
same,Population Pyknosed Nuclei (%),[8],33%
same,Population Tubulin-Different-Phenotype (%),[8],91%
same,Total Cell Count,[8],123
same,Population Apoptotic (%),[9],79%
same,Population Fragmented Nuclei (%),[9],18%
same,Population Healthy Nuclei (%),[9],68%
same,Population Hoechst High Intensity Objects (%),[9],2%
same,Population Membrane Permeable-Phenotype (%),[9],4%
same,Population Mitochondria Different-Phenotype (%),[9],3%
same,Population Mitotic Cells (%),[9],20%
same,Population Normal (%),[9],97%
same,Population Pyknosed Nuclei (%),[9],13%
same,Population Tubulin-Different-Phenotype (%),[9],2%
same,Total Cell Count,[9],365
same,Population Apoptotic (%),[10],84%
same,Population Fragmented Nuclei (%),[10],15%
same,Population Healthy Nuclei (%),[10],70%
same,Population Hoechst High Intensity Objects (%),[10],5%
same,Population Membrane Permeable-Phenotype (%),[10],9%
same,Population Mitochondria Different-Phenotype (%),[10],4%
same,Population Mitotic Cells (%),[10],15%
same,Population Normal (%),[10],94%
same,Population Tubulin-Different-Phenotype (%),[10],5%
same,Total Cell Count,[10],152
same,Population Apoptotic (%),[11],84%
same,Population Fragmented Nuclei (%),[11],31%
same,Population Healthy Nuclei (%),[11],24%
same,Population Hoechst High Intensity Objects (%),[11],17%
same,Population Membrane Permeable-Phenotype (%),[11],69%
same,Population Mitochondria Different-Phenotype (%),[11],85%
same,Population Mitotic Cells (%),[11],15%
same,Population Normal (%),[11],82%
same,Population Pyknosed Nuclei (%),[11],44%
same,Population Tubulin-Different-Phenotype (%),[11],90%
same,Total Cell Count,[11],212
same,Population Apoptotic (%),[12],87%
same,Population Fragmented Nuclei (%),[12],22%
same,Population Healthy Nuclei (%),[12],47%
same,Population Hoechst High Intensity Objects (%),[12],9%
same,Population Membrane Permeable-Phenotype (%),[12],50%
same,Population Mitochondria Different-Phenotype (%),[12],81%
same,Population Mitotic Cells (%),[12],12%
same,Population Normal (%),[12],90%
same,Population Pyknosed Nuclei (%),[12],29%
same,Population Tubulin-Different-Phenotype (%),[12],80%
same,Total Cell Count,[12],150
